Experimental data published in publication PMC6405215 (Cell chemical biology, 2018).

Assays:
human macrophages [1] = assay: Macrophage phagocytosis of serum-treated zymosan; type: cell-based; details: human MΦ; for phagocytosis of STZ, dose response: 0.1pM-10 nM, 15 min preincubation; for increase of phagocytosis of STZ above vehicle: 10 pM
In short: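 GM-CSF-differentiated human macrophages were plated at 50,000 cells/well in PBS++ and used 24 h later. Compounds (0.1 pM–10 nM) were added for 15 min at 37 °C, pH 7.45. FITC-labelled serum-treated zymosan was then added at 10:1 for 40 min at 37 °C. Extracellular signal was quenched with trypan blue and fluorescence read at Ex 493/Em 535 nm. Results are % above vehicle, triplicates from 3–4 donors, with curve fitting.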

DRV1/GPR32 [2] = target: T1, DRV1/GPR32 (Homo sapiens, UniProt O75388); assay: GPR32 PathHunter β-Arrestin Assay; type: cell-based
T1 sequence (O75388 whole entry): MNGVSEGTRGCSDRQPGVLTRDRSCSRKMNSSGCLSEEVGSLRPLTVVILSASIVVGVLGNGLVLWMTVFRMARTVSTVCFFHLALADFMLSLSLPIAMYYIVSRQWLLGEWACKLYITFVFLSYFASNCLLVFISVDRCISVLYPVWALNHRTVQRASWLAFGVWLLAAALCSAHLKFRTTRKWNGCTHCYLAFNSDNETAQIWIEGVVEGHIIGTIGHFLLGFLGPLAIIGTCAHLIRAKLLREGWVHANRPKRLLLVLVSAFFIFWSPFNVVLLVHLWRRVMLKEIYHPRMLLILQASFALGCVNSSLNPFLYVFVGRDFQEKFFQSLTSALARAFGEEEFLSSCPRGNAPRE
In short: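 CHO-K1 PathHunter GPR32 cells were grown with geneticin 800 μg/mL and hygromycin B 300 μg/mL, then seeded at 2,500 cells/well in 1536-well plates overnight. Compounds in DMSO were tested at 11 points (1:3, 57 μM–1 nM) for 90 min at 37 °C, then detection reagent was added for 1 h and luminescence read. DMSO (0.57%) set 0%; a 2-fold signal increase set 100%. Two experiments in triplicate.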

human macrophages [3] = assay: CD163; type: cell-based; details: 10 nM, 24h; significant only for RvD1
recombinant human DRV1 = recombinant human DRV1 (Homo sapiens, UniProt O75388); assay: Electrical cell substrate impedance sensing; type: cell-based; details: for direction of impedance change: CHO cells expressing DRV1, concentration not stated
recombinant human DRV1, sequence (O75388 whole entry): as above
In short: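 GPR32- or mock-transfected CHO cells were seeded at 0.1×10^6 per well of an 8-well ECIS electrode array. Test compounds were added in serum-free medium at 100 nM–10 μM. Impedance across the monolayer was recorded every 4 s for 10 min at 37 °C. Tracings are representative of 3 independent experiments.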

[4] = system: DRV1-transfected macrophages; assay: Real-time phagocytosis of live E. coli, macrophages overexpressing DRV1/GPR32; type: cell-based, human; details: 10 nM
In short: (§1)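 Macrophages were transfected with a human GPR32 expression vector or a mock vector (5 μg) using Jet-PEI. Cells were re-plated on chamber slides 48 h later and imaged 24 h after that in a stage-top incubator. Compound (10 nM) was given for 15 min at 37 °C, then BacLight Green-labelled E. coli at 50:1. Fluorescence was imaged every 10 min for 60 min, 4 fields/well at 40X. Results are % above vehicle from 3 donors.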

DRV1/GPR32 [5] = target: T1, DRV1/GPR32; assay: GPR32 cAMP HTRF signaling assay; type: cell-based; details: for effect on forskolin-stimulated cAMP: forskolin 8 μM
In short: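 CHO-K1 PathHunter GPR32 cells were seeded at 1,800 cells/well for 20 h, then stimulated with forskolin (8 μM final) plus Ro 20-1724 (100 μM final). Compounds were added as 1:3 dilutions (57 μM–1 nM final) for 30 min at 37 °C. cAMP was read by HTRF as the 665/615 nm ratio ×10,000. Forskolin alone set 0%; DMSO (0.57%) set −100%. Two experiments in triplicate.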

[6] = system: mock-transfected macrophages; assay: Real-time phagocytosis of live E. coli, mock-transfected macrophages; type: cell-based, human; details: 10 nM
In short: as §1

CHO-WT cells = assay: ECIS in wild-type CHO cells; type: cell-based, Chinese hamster; details: 1μM
[7] = hGPR32/DRV1-transfected, 10 min

| Structure (SMILES) | EC50 (DRV1/GPR32 [2]) [µM] | direction of impedance change (recombinant human DRV1) | EC50 (DRV1/GPR32 [5]) [µM] | impedance change (recombinant human DRV1; CHO-hDRV1, 100 nM) | phagocytosis of STZ (human macrophages [1]; 0.1–10 nM) | increase of CD163 levels compared to vehicle (human macrophages [3]) [%] | impedance change (recombinant human DRV1; CHO-DRV1, 100 nM-10 μM) | increase of phagocytosis of E. coli above vehicle control [4, 7] [%] | effect on forskolin-stimulated cAMP (DRV1/GPR32 [5]) | increase of phagocytosis of E. coli above vehicle control ([6]; 10 min) | phagocytosis of STZ, dose response (human macrophages [1]) | increase of phagocytosis of STZ above vehicle (human macrophages [1]) | increase of phagocytosis of E. coli above vehicle control ([4]; DRV1-transfected, 20–30 min) [%] | increase of phagocytosis of E. coli above vehicle control ([6]; 20–30 min) | β-arrestin signal increase above basal cell activity (DRV1/GPR32 [2]; GPR32 β-arrestin cells, 11 concentrations 57 μM to 1 nM) | impedance change (CHO-WT cells) | impedance change (recombinant human DRV1; CHO-DRV1 cells, 1μM) | β-arrestin activity (DRV1/GPR32 [2]; dose response) |
| --- | --- | --- | --- | --- | --- | --- | --- | --- | --- | --- | --- | --- | --- | --- | --- | --- | --- | --- |
| NCCc1c[nH]c2ccc(O)cc12 [5-HT] | – | – | – | – | did not significantly increase phagocytosis | – | – | – | – | – | – | – | – | – | – | – | – | – |
| COc1cccc(C(=O)Nc2cccc(-c3nc4ncccn4c3C)c2)c1 [C2B, 3-methoxy-N-[3-(3-methylimidazo[1,2-a]pyrimidin-2-yl)phenyl]benzamide] | 1.17 | increased impedance | 0.19 | – | – | – | dose-dependently elicited rapid changes in impedance | – | dose-dependently reduced forskolin-stimulated cAMP release | – | – | – | – | – | – | – | – | – |
| COc1ccccc1N1CCN(CCN(C(=O)c2ccc(F)cc2)c2ccccn2)CC1 [pMPPF, 4-Fluoro-N-{2-[4-(2-methoxyphenyl)-1-piperazinyl]ethyl}-N-(2-pyridinyl)benzamide, reference compound] | 1.16 | increased impedance | – | – | – | 13.7 | – | – | dose-dependently reduced forskolin-stimulated cAMP release | – | enhanced phagocytosis in a dose-dependent manner | ~ 60% | > 50 | – | ~ 30% | did not give significant impedance changes | increased | – |
| COc1ccccc1N1CCN(CCN(C(=O)c2ccc(I)cc2)c2ccccn2)CC1 [pMPPI, 4-iodo-N-{2-[4-(2-methoxyphenyl)-1-piperazinyl]ethyl}-N-(2-pyridinyl)benzamide, reference compound] | – | reduced impedance | 2.5 | – | – | 20.0 | – | – | increased forskolin-stimulated cAMP release | – | enhanced phagocytosis in a dose-dependent manner | significantly less potent than pMPPF | – | – | – | did not give significant impedance changes | reduced impedance | not β-arrestin activities |

Continued, in another order:

| EC50 (DRV1/GPR32 [2]) [µM] | direction of impedance change (recombinant human DRV1) | EC50 (DRV1/GPR32 [5]) [µM] | impedance change (recombinant human DRV1; CHO-hDRV1, 100 nM) | Structure (SMILES) | phagocytosis of STZ (human macrophages [1]; 0.1–10 nM) | increase of CD163 levels compared to vehicle (human macrophages [3]) [%] | impedance change (recombinant human DRV1; CHO-DRV1, 100 nM-10 μM) | increase of phagocytosis of E. coli above vehicle control [4, 7] [%] | effect on forskolin-stimulated cAMP (DRV1/GPR32 [5]) | increase of phagocytosis of E. coli above vehicle control ([6]; 10 min) | phagocytosis of STZ, dose response (human macrophages [1]) | increase of phagocytosis of STZ above vehicle (human macrophages [1]) | increase of phagocytosis of E. coli above vehicle control ([4]; DRV1-transfected, 20–30 min) [%] | increase of phagocytosis of E. coli above vehicle control ([6]; 20–30 min) | β-arrestin signal increase above basal cell activity (DRV1/GPR32 [2]; GPR32 β-arrestin cells, 11 concentrations 57 μM to 1 nM) | impedance change (CHO-WT cells) | impedance change (recombinant human DRV1; CHO-DRV1 cells, 1μM) | β-arrestin activity (DRV1/GPR32 [2]; dose response) |
| --- | --- | --- | --- | --- | --- | --- | --- | --- | --- | --- | --- | --- | --- | --- | --- | --- | --- | --- |
| 0.93 | increased impedance | 0.38 | – | COc1cccc(C(=O)Nc2nnc(S(=O)(=O)N3CCOCC3)s2)c1 [C1A, 3-methoxy-N-(5-morpholin-4-ylsulfonyl-1,3,4-thiadiazol-2-yl)benzamide] | – | 4.7 | dose-dependently elicited rapid changes in impedance | > 70 | dose-dependently reduced forskolin-stimulated cAMP release | ~ 15% | enhanced phagocytosis in a dose-dependent manner | 35–40% | – | – | – | – | – | – |
| 3.79 | increased impedance | 0.32 | – | O=C(Nc1nnc(S(=O)(=O)N2CCOCC2)s1)c1cccc(Br)c1 [C1B, 3-bromo-N-(5-morpholin-4-ylsulfonyl-1,3,4-thiadiazol-2-yl)benzamide] | – | – | dose-dependently elicited rapid changes in impedance | – | dose-dependently reduced forskolin-stimulated cAMP release | – | – | – | – | – | – | – | – | – |
| 0.37 | increased impedance | 0.05 | – | Cc1c(-c2cccc(NC(=O)c3ccc(F)c(F)c3)c2)nc2ncccn12 [C2A, 3,4-difluoro-N-[3-(3-methylimidazo[1,2-a]pyrimidin-2-yl)phenyl]benzamide] | – | 13.3 | dose-dependently elicited rapid changes in impedance | > 40 | dose-dependently reduced forskolin-stimulated cAMP release | – | enhanced phagocytosis in a dose-dependent manner | 35–40% | – | – | – | – | – | – |
| – | reduced impedance | – | time-dependently reduced impedance | CC/C=C\C[C@H](O)/C=C/C=C\C=C\C=C\[C@@H](O)[C@@H](O)C/C=C\CCC(=O)O [RvD1, 7S,8R,17S-trihydroxy-4Z,9E,11E,13Z,15E,19Z-docosahexaenoic acid, reference compound] | – | 25.7 | – | – | – | – | dose-dependently increased phagocytosis | ~ 60% | > 100 | 30–40% | – | – | – | – |
